Experimental data from ChEMBL document CHEMBL4689842, “EUbOPEN Chemogenomics Library wave 1” (2021).

System: Fibroblast
Assay: Multiplex assay against human fibroblast
Format: toxicity, cell-based
How it was run: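 Compound was added to live cells that had been stained at seeding with Hoechst33342, BioTracker Green Microtubule Cytoskeleton Dye, MitoTracker Red and Annexin V Alexa Fluor 680, and imaging followed on a CQ1 microscope at 37°C and 5% CO2. CellPathfinder machine-learning gating divided cells into Hoechst high-intensity objects or normal cells, normal cells into healthy, pyknosed or fragmented nuclei, and pyknosed cells into mitotic or apoptotic. Tubulin, mitochondrial-mass and membrane-permeability phenotypes are per cents of healthy-nucleus cells.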

[1] = 12 h, 1 µM, compound concentration 1 uM, replicate 1
[2] = 12 h, 1 µM, compound concentration 1 uM, replicate 2
[3] = 12 h, 10 µM, compound concentration 10 uM, replicate 1
[4] = 12 h, 10 µM, compound concentration 10 uM, replicate 2
[5] = 24 h, 1 µM, compound concentration 1 uM, replicate 1
[6] = 24 h, 1 µM, compound concentration 1 uM, replicate 2
[7] = 24 h, 10 µM, compound concentration 10 uM, replicate 1
[8] = 24 h, 10 µM, compound concentration 10 uM, replicate 2
[9] = 48 h, 1 µM, compound concentration 1 uM, replicate 1
[10] = 48 h, 1 µM, compound concentration 1 uM, replicate 2
[11] = 48 h, 10 µM, compound concentration 10 uM, replicate 1
[12] = 48 h, 10 µM, compound concentration 10 uM, replicate 2

Compound: CCc1ccc(OCc2ccccc2C(=O)Nc2ccc3nc(C)cc(N)c3c2)cc1.Cl
- Population Apoptotic (%) [1]: 67%
- Population Fragmented Nuclei (%) [1]: 31%
- Population Healthy Nuclei (%) [1]: 33%
- Population Hoechst High Intensity Objects (%) [1]: 11%
- Population Membrane Permeable-Phenotype (%) [1]: 9%
- Population Mitochondria Different-Phenotype (%) [1]: 44%
- Population Mitotic Cells (%) [1]: 32%
- Population Normal (%) [1]: 88%
- Population Pyknosed Nuclei (%) [1]: 35%
- Population Tubulin-Different-Phenotype (%) [1]: 63%
- Total Cell Count [1]: 177
- Population Apoptotic (%) [2]: 71%
- Population Fragmented Nuclei (%) [2]: 33%
- Population Hoechst High Intensity Objects (%) [2]: 16%
- Population Membrane Permeable-Phenotype (%) [2]: 28%
- Population Mitochondria Different-Phenotype (%) [2]: 92%
- Population Mitotic Cells (%) [2]: 28%
- Population Normal (%) [2]: 84%
- Population Pyknosed Nuclei (%) [2]: 33%
- Population Tubulin-Different-Phenotype (%) [2]: 85%
- Total Cell Count [2]: 68
- Population Apoptotic (%) [3]: 26%
- Population Fragmented Nuclei (%) [3]: 15%
- Population Healthy Nuclei (%) [3]: 18%
- Population Hoechst High Intensity Objects (%) [3]: 22%
- Population Membrane Permeable-Phenotype (%) [3]: 16%
- Population Mitochondria Different-Phenotype (%) [3]: 55%
- Population Mitotic Cells (%) [3]: 73%
- Population Normal (%) [3]: 77%
- Population Pyknosed Nuclei (%) [3]: 65%
- Population Tubulin-Different-Phenotype (%) [3]: 88%
- Total Cell Count [3]: 125
- Population Apoptotic (%) [4]: 76%
- Population Fragmented Nuclei (%) [4]: 8%
- Population Healthy Nuclei (%) [4]: 14%
- Population Hoechst High Intensity Objects (%) [4]: 12%
- Population Membrane Permeable-Phenotype (%) [4]: 100%
- Population Mitochondria Different-Phenotype (%) [4]: 100%
- Population Mitotic Cells (%) [4]: 23%
- Population Normal (%) [4]: 87%
- Population Pyknosed Nuclei (%) [4]: 77%
- Population Tubulin-Different-Phenotype (%) [4]: 100%
- Total Cell Count [4]: 50
- Population Apoptotic (%) [5]: 79%
- Population Fragmented Nuclei (%) [5]: 32%
- Population Healthy Nuclei (%) [5]: 22%
- Population Hoechst High Intensity Objects (%) [5]: 13%
- Population Membrane Permeable-Phenotype (%) [5]: 10%
- Population Mitochondria Different-Phenotype (%) [5]: 60%
- Population Mitotic Cells (%) [5]: 20%
- Population Normal (%) [5]: 86%
- Population Pyknosed Nuclei (%) [5]: 45%
- Population Tubulin-Different-Phenotype (%) [5]: 86%
- Total Cell Count [5]: 158
- Population Apoptotic (%) [6]: 83%
- Population Fragmented Nuclei (%) [6]: 25%
- Population Healthy Nuclei (%) [6]: 28%
- Population Hoechst High Intensity Objects (%) [6]: 17%
- Population Membrane Permeable-Phenotype (%) [6]: 27%
- Population Mitochondria Different-Phenotype (%) [6]: 90%
- Population Mitotic Cells (%) [6]: 16%
- Population Normal (%) [6]: 82%
- Population Pyknosed Nuclei (%) [6]: 46%
- Population Tubulin-Different-Phenotype (%) [6]: 63%
- Total Cell Count [6]: 92
- Population Apoptotic (%) [7]: 40%
- Population Fragmented Nuclei (%) [7]: 25%
- Population Healthy Nuclei (%) [7]: 48%
- Population Hoechst High Intensity Objects (%) [7]: 50%
- Population Membrane Permeable-Phenotype (%) [7]: 16%
- Population Mitochondria Different-Phenotype (%) [7]: 37%
- Population Mitotic Cells (%) [7]: 60%
- Population Normal (%) [7]: 49%
- Population Pyknosed Nuclei (%) [7]: 25%
- Population Tubulin-Different-Phenotype (%) [7]: 97%
- Total Cell Count [7]: 155
- Population Apoptotic (%) [8]: 70%
- Population Fragmented Nuclei (%) [8]: 15%
- Population Healthy Nuclei (%) [8]: 38%
- Population Hoechst High Intensity Objects (%) [8]: 31%
- Population Membrane Permeable-Phenotype (%) [8]: 47%
- Population Mitochondria Different-Phenotype (%) [8]: 94%
- Population Mitotic Cells (%) [8]: 30%
- Population Normal (%) [8]: 68%
- Population Pyknosed Nuclei (%) [8]: 45%
- Population Tubulin-Different-Phenotype (%) [8]: 94%
- Total Cell Count [8]: 47
- Population Apoptotic (%) [9]: 90%
- Population Fragmented Nuclei (%) [9]: 46%
- Population Healthy Nuclei (%) [9]: 20%
- Population Hoechst High Intensity Objects (%) [9]: 20%
- Population Membrane Permeable-Phenotype (%) [9]: 40%
- Population Mitochondria Different-Phenotype (%) [9]: 32%
- Population Mitotic Cells (%) [9]: 9%
- Population Normal (%) [9]: 79%
- Population Pyknosed Nuclei (%) [9]: 33%
- Population Tubulin-Different-Phenotype (%) [9]: 72%
- Total Cell Count [9]: 157
- Population Apoptotic (%) [10]: 84%
- Population Fragmented Nuclei (%) [10]: 51%
- Population Healthy Nuclei (%) [10]: 25%
- Population Hoechst High Intensity Objects (%) [10]: 16%
- Population Membrane Permeable-Phenotype (%) [10]: 30%
- Population Mitochondria Different-Phenotype (%) [10]: 55%
- Population Mitotic Cells (%) [10]: 15%
- Population Normal (%) [10]: 83%
- Population Pyknosed Nuclei (%) [10]: 23%
- Population Tubulin-Different-Phenotype (%) [10]: 70%
- Total Cell Count [10]: 96
- Population Fragmented Nuclei (%) [11]: 68%
- Population Healthy Nuclei (%) [11]: 28%
- Population Hoechst High Intensity Objects (%) [11]: 47%
- Population Membrane Permeable-Phenotype (%) [11]: 4%
- Population Mitochondria Different-Phenotype (%) [11]: 68%
- Population Normal (%) [11]: 52%
- Population Pyknosed Nuclei (%) [11]: 2%
- Population Tubulin-Different-Phenotype (%) [11]: 86%
- Total Cell Count [11]: 146
- Population Apoptotic (%) [12]: 100%
- Population Fragmented Nuclei (%) [12]: 86%
- Population Healthy Nuclei (%) [12]: 8%
- Population Hoechst High Intensity Objects (%) [12]: 39%
- Population Membrane Permeable-Phenotype (%) [12]: 0%
- Population Mitochondria Different-Phenotype (%) [12]: 50%
- Population Mitotic Cells (%) [12]: 0%
- Population Normal (%) [12]: 60%
- Population Pyknosed Nuclei (%) [12]: 4%
- Population Tubulin-Different-Phenotype (%) [12]: 50%
- Total Cell Count [12]: 38
